ARFGAP1 inh: inhibits rat ARF GTPase activating protein 1. Q62848. Arfgap1-stimulated ARF1 GTP hydrolysis, GDP FP detection. inhibition, % at 16.5 µM. actives 0.26% (n = 360,000);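 active = inhibition above a per-plate limit, mean inhibition of low control wells plus 3 SD, cut at about 25% in these data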;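 also: 0% = DMSO wells with enzyme and 100% = wells lacking Arfgap1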
Target sequence (Q62848 1-136 limits assumed): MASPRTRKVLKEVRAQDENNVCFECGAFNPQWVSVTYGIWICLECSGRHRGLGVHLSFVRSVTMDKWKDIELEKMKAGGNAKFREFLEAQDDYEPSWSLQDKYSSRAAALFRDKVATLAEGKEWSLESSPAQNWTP
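System: truncated rat Arfgap1 GAP domain / Medium: HEPES-based buffer, pH 7.5 / Also added: N-terminally truncated human ARF1-GTP substrate / Incubation: enzyme reaction 120 min at 25 °C after 20 min preincubation / Measured by: FP of antibody-bound GDP Alexa 633 tracer, ex 620/em 688 nm / Replicates: singlicate, each compound tested once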
Calb FLC: affects C. albicans growth with fluconazole; actives 0.57% (n = 300,000); C. albicans CaCi-2 + fluconazole, Alamar Blue growth, 48 h; growth inhibition, % (concentration not given with the values); AID 1979;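 active = growth inhibition above about 58% in most replicates, limit read from the data, passing the limit was not always enough; inconclusive = exactly half the replicates above a set limit; inactive = most replicates below a set limit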;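 also: all wells also contain fluconazole at 8 µg/ml as a sub-toxic cotreatment; 0% = median of DMSO wells and 100% = median of geldanamycin control wells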
ASAP1 inh: blocks human ASAP1-stimulated Arf1 GTP hydrolysis; inhibition, % at 16.5 µM; actives 0.19% (n = 360,000); GDP FP detection; in the data active = inhibition above about 25%;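 also: 0% = vehicle with enzyme and substrate and 100% = no enzyme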
Target sequence (Q9ULH1 325-724 limits assumed): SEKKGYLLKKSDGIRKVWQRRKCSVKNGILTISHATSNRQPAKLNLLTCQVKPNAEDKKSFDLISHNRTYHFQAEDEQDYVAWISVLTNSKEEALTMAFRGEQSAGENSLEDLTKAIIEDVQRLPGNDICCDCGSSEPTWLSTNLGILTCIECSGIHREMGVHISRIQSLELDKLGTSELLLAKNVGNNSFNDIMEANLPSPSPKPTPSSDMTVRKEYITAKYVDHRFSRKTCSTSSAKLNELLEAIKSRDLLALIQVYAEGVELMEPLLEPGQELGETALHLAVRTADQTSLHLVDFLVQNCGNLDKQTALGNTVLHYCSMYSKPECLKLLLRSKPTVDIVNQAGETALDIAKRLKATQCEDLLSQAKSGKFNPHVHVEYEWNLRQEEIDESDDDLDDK
sPLA2-III inh: Blocks human group III sPLA2 activity. QFRET BODIPY PC-A2 liposome hydrolysis, fluorescence. inhibition, % at 12.2 µM. actives 0.56% (n = 370,000). Q9NZ20;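 active = inhibition above mean plus 3 SD of compounds lying within the high and low control bounds, cut at about 19% in these data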;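 also: 0% = median of test compound wells and 100% = no enzyme DMSO wells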
SKKanGAS inh: SKKanGAS growth inhibition; actives 1.3% (n = 300,000); S. pyogenes SKKanGAS, kanamycin growth, BacTiter-Glo, 6 h; inhibition, % at 7.5 µM;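 active = mean replicate score, as percent of positive control median, at least 50; inconclusive = mean below 50 but one replicate at or above 50; inactive = mean and every replicate below 50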;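 also: strain carries kanamycin resistance gene driven by streptokinase promoter and grows in 40 µg/ml kanamycin; loss of luminescence reflects streptokinase promoter inhibition or plain growth inhibition; 0% = median of DMSO wells and 100% = positive control at its reference dose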
sPLA2 confirm: human GIII-sPLA2 inhibition, confirmation | shares compounds with sPLA2-III inh | actives 34% (n = 2,000) | recombinant hGIII-sPLA2, BODIPY PC-A2 QFRET fluorescence | inhibition, % at 12.2 µM;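 active = mean inhibition across triplicates above the hit cutoff set in the earlier primary screen, cut at about 19% in these data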;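 also: 0% = enzyme with DMSO and 100% = DMSO wells lacking enzyme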
535nm interf: 535nm fluorescence interference, HGIII-sPLA2 counter-screen | shares compounds with sPLA2-III inh | BODIPY FL product fluorescence interference, QFRET | inhibition, % at 12.2 µM | actives 8.5% (n = 2,000) | AID 743282;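 active = average inhibition above the solvent-only control mean plus 3 SD, cut at about 6% in these data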;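 also: 0% = DMSO with substrate plus product and 100% = DMSO with substrate alone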
BODIPY interf DR: interferes with 535nm fluorescence in dose response counter-screen; shares compounds with sPLA2-III inh; BODIPY FL product fluorescence interference, cell-free; IC50, µM; 240 tested, under 10 active;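 active = IC50 at or below 10 µM; inactive = IC50 above 10 µM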
The depositor's hits bear a star; ? = inconclusive; / = not tested or not shown. The list is not random: actives were taken first. Their share in the collection is about 2.3%.

SMILES | ARFGAP1 inh | Calb FLC | ASAP1 inh | sPLA2-III inh | SKKanGAS inh | sPLA2 confirm | 535nm interf | others
COC(=O)[C@]12C[C@H](CC(=O)N3CCCC3)C(=O)N(Cc3ccccc3)C1=C[C@H](COCc1ccccc1)O[C@@H]2C | / | / | / | 2 | / | / | /
COc1ccc(C(=O)NC(=S)NNC(=O)[C@H]2C[C@@H]2c2ccccc2)cc1OC | -7 | -2 | -12 | 21* | 102* | 40* | -21 | BODIPY interf DR=>122
CCCC(=O)NC(c1ccc(C(C)C)cc1)c1ccc2cccnc2c1O (stereo unspecified) | 8 | 89* | 3 | 20* | 84* | 18 | -12
O=C(CSCc1ccccc1Cl)NNC(=S)Nc1ccccc1 | -11 | 26 | -6 | 41* | -9 | 42* | 2 | BODIPY interf DR=>122
CCN(CC)c1ccc(C=Nc2ccccc2C)c(O)c1 | 2 | 7 | -3 | 20* | -6 | 10 | -3
O=C(c1cc(-c2ccc(Cl)cc2)nc2ccccc12)N1CCN(c2ncccn2)CC1 | / | / | / | 6 | / | / | /
Cc1ncc(CO)c(/C=N/NC(=S)Nc2ccc(F)cc2)c1O | 1 | 1 | 5 | 20* | 39 | 20* | -5
Cc1ccccc1NC(=O)NCCc1nc2ccccc2[nH]1 | 4 | 1 | -14 | 0 | 0 | / | /
O=C1C(=O)N(Cc2ccccc2)C(=O)N1CCN1C(=O)c2ccccc2C1=O | 0 | -4 | 6 | 2 | -1 | / | /
Cc1ccc2cc(C#N)c(SCC(=O)N3CCCc4ccccc43)nc2c1C | 7 | 2 | 4 | 20* | -5 | -3 | -4
CCOC(=O)C(=O)Nc1ccc([N+](=O)[O-])cc1OC | 11 | -10 | -7 | 23* | 4 | -1 | -1
Nc1ccc(C(O)(C(F)(F)F)C(F)(F)F)cc1 | 3 | ? | 2 | 13 | 3 | / | /
COc1ccc2c(c1)[C@@]1(OCCC=C[C@H]1C)C(=O)N2C/C=C(\C)CCC=C(C)C | -3 | / | -7 | -7 | / | / | /
CCN(C(=O)CN1CCN(c2nc(-c3ccccc3)cs2)CC1)c1ccccc1C | / | / | / | -4 | / | / | /
CCN(CC)c1ccc(C(=C2C=CC(=[N+](CC)CC)C=C2)c2ccccc2)cc1 | 16 | / | 0 | 63* | / | 75* | -16
O=C1C(=O)N(Cc2ccc(-c3ccccc3)cc2)c2ccc(OC(F)(F)F)cc21 | / | / | / | 26* | / | 34* | 1 | BODIPY interf DR=>122
C[C@@H]1CN([C@@H](C)CO)C(=O)CCCn2nncc2CO[C@@H]1CN(C)C(=O)CCC(F)(F)F | 10 | / | -5 | 4 | / | / | /
Cc1cc(C)nc(N/N=C/c2cccc3ccccc23)n1 | -2 | -22 | 2 | 19* | -3 | -3 | -2
Cc1ccc(C2NC(=O)c3[nH]nc(-c4ccccc4)c32)cc1 (stereo unspecified) | -7 | / | -3 | -15 | / | / | /
CN(C)c1cccc2c1C(=O)c1ccccc1C2=O | 5 | 18 | -6 | 25* | 6 | 33* | 6.6*
Cc1cccc(NCC(=O)NNC(=S)Nc2ccccc2)c1 | -6 | 5 | -3 | 23* | / | 15 | 0
CC(Oc1ccccc1F)c1nnc(SCC(=O)NCc2ccc3c(c2)OCO3)o1 (stereo unspecified) | -1 | / | 12 | 84* | / | -1 | -5
C[C@H](O)[C@@H]1C(=O)N2CCc3c([nH]c4c(-c5ccccc5)cccc34)[C@@H]2C[C@@H]1N(C)C(=O)NC1CCCCC1 | 6 | / | 10 | 0 | / | / | /
COc1ccc(S[C@]2(C(=O)N3CCN(c4ncccn4)CC3)CC(=O)N(c3ccsc3)[C@@H]2c2ccc(OC)cc2)cc1 | / | / | / | -1 | / | / | /
CCN(Cc1cn(CC2CCCCC2)nn1)S(=O)(=O)c1ccccc1Br | / | / | / | -7 | / | / | /
SMILES | ARFGAP1 inh | Calb FLC | ASAP1 inh | sPLA2-III inh | SKKanGAS inh | sPLA2 confirm | 535nm interf | others
N=C1C=CC(=C(c2ccc(N)cc2)c2ccc(N)cc2)C=C1 | -1 | / | 4 | 21* | / | 17 | -1
Cc1cccc2nc(CSC(=N)N)c(Br)n12 | 5 | -12 | 3 | 24* | 0 | 11 | -11
Cc1n[nH]c(=S)n1/N=C/c1ccccc1OCc1ccc(Cl)cc1Cl | 1 | 33 | 3 | 20* | 2 | 17 | 5
O=C(NCCCl)NNC(=O)c1cc2ccccc2cc1O | -6 | 29 | 0 | 3 | / | / | /
CCN(CC)C(=O)c1ncn2c1c(=O)[nH]c1ccccc12 | 9 | / | 1 | 20* | / | 6 | -2
COc1ccc(NCc2ccc([N+](=O)[O-])s2)c(OC)c1 | -2 | / | 3 | 25* | / | 13 | 3
O=C(NCC1COc2ccccc2O1)c1ccc(F)c(S(=O)(=O)N2CCOCC2)c1 (stereo unspecified) | -2 | / | 2 | -1 | / | / | /
CC(=O)C1=C(C)N(Cc2ccc(Cl)cc2)C(=S)NC1c1cccc(Br)c1 (stereo unspecified) | -15 | / | 1 | 3 | / | / | /
Cc1ccccc1NC(=S)c1nc2ccccc2[nH]1 | -8 | 13 | -8 | 45* | 19 | 31* | 3 | BODIPY interf DR=>122
O=C1OCCN1/N=C/c1ccc([N+](=O)[O-])o1 | 7 | 22 | 10 | -2 | 45 | / | /
CCCCN1C[C@@H]2CSCCS(=O)(=O)N2C1=O | / | / | / | 13 | / | / | /
CCOC(=O)C1=C(CSc2nc(-c3ccccc3)ccc2C#N)OC(N)=C(C#N)C1c1cccnc1 (stereo unspecified) | 8 | 19 | 9 | -24 | 13 | / | /
CC(OC(=O)c1nn(C)c(=O)c2ccccc12)C(=O)NC1CCCCC1C (stereo unspecified) | -4 | 10 | 1 | 19* | -4 | -2 | -5
CC1(C)C2CCC1(CS(=O)(=O)N1CCOCC1)C(=O)C2 (stereo unspecified) | 10 | 13 | 5 | 0 | 2 | / | /
COC(=O)C1=C(C)N(Cc2cccc(C(F)(F)F)c2)C(=NCc2cc(OC)c(OC)c(OC)c2)NC1c1ccc(Cl)cc1 (stereo unspecified) | -5 | / | -6 | -15 | / | / | /
CCCCNC(=S)Nc1ccc2cn[nH]c2c1 | 2 | -1 | -5 | 21* | 3 | 6 | -1
COc1ccc(/C=C(\C#N)c2nc3ccc(C)cc3[nH]2)cc1Oc1ccc(C(F)(F)F)cc1[N+](=O)[O-] | 4 | 1 | 7 | 20* | 5 | -5 | -13
CCOc1ccc2nc(Cl)c(C3CC(c4ccco4)=NN3S(=O)(=O)c3ccccc3)cc2c1 (stereo unspecified) | -7 | -3 | -1 | 29* | 13 | 2 | -13
CN(C)C(CNC(=O)c1cnc(Cl)c(Cl)c1)c1ccccc1 (stereo unspecified) | 7 | / | -14 | 21* | 7 | -3 | -10
NC(=Nc1c([N+](=O)[O-])cnc2ccccc12)N1CCOCC1 | -2 | / | 4 | 6 | / | / | /
COC(=O)[C@]12C[C@H](CC(=O)NCCCN3CCCC3=O)C(=O)N(Cc3cccc4ccccc34)C1=C[C@H](COCc1ccccc1)O[C@@H]2C | / | / | / | -14 | / | / | /
O=C(CCc1ccccc1)N[C@H]1[C@@H](OC(=O)c2ccco2)CCC[C@@]12C(=O)N(Cc1ccccc1)c1ccccc12 | / | / | / | 9 | / | / | /
COC(=O)[C@]12C[C@H](CC(=O)NCc3cccc(C(F)(F)F)c3)C(=O)N(Cc3cccc4ccccc34)C1=C[C@H](C(C)C)O[C@@H]2C1CC1 | / | / | / | -18 | / | / | /
COC[C@@H]1CCCN1c1cccc2c1S(=O)(=O)N(C1CC1)CCCO2 | / | / | / | 3 | / | / | /
O=C(N/N=C/c1ccc(O)c(O)c1O)/C(=C/c1ccc([N+](=O)[O-])cc1)NC(=O)c1ccccc1 | -18 | 104* | -15 | 25* | ? | 29* | 6.1*

Source: PubChem
